Source: PubChem BioAssay (several laboratories)
Shown are actives, neighbours in structure and some others; about 2.7% of the full set was active somewhere.
PP1 counter – blocks human PP1-alpha phosphatase, a PP5 counter-screen; P62136; purified PP1alpha, OMFP fluorescence; inhibition, % at 6.7 µM; hit rate 0.9% among 320,000;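 active = inhibition above the mean inhibition of all tested compounds plus 3 SD, computed separately for each screening campaign, cut at about 15% in these data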
TPT1 inh – C. albicans TPT1 enzyme inhibition. recombinant caTPT1, FP RNA substrate dephosphorylation. inhibition, % at 5 µM. hit rate 0.81% among 300,000. AID 1962;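 active = inhibition above the mean of all tested compounds plus 3 SD, set per screening campaign, cut at about 24% in these data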;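 also: plate controls were DMSO alone for no effect and ferristatin control at 100 nM for full effect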
CSN inh – blocks human CSN-mediated cullin deneddylation; Purified CSN, SCF-Nedd8-OG deneddylation, fluorescence polarization; Q92905; inhibition, % at 12.5 µM; hit rate 0.38% among 360,000;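 active = pattern-corrected inhibition above about 35%, with an unprinted fluorescence ratio check between 0.5 and 1.5, limit read from the data, passing the limit was not always enough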;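 also: 0% = enzyme with substrate and 100% = substrate without enzyme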
Target sequence (Q92905 whole entry, looked up, one chain of several): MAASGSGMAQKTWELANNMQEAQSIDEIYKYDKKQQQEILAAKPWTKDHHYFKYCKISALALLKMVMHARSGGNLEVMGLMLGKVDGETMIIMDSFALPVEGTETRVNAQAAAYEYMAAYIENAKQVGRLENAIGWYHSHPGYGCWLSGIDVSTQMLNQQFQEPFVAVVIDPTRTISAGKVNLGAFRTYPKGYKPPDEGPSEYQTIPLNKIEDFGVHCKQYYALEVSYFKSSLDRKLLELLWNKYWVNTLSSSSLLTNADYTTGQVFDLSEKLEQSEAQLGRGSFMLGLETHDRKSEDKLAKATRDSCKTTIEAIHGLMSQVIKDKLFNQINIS
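Assay system: Purified human Csn5 enzyme expressed in HEK293T cells | Amount: Enzyme 0.24 nM | Measured by: Fluorescence polarization readout | Medium: Tris/NaCl/DTT buffer, pH 7.5 | Compound dosing: One concentration, 12.5 µM, 0.25% DMSO | Times: 90 min incubation of compound, enzyme and substrate at room temperature | Control set: no-enzyme wells high, enzyme-with-substrate wells low | Read-out: % inhibition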
Rpn11 block – blocks the human proteasome subunit Rpn11 | O00487 | human 26S proteasome, Ub4-pepOG fluorescence polarization; 20S core pre-blocked with epoxomicin | inhibition, % at 20 µM | hit rate 0.59% among 360,000;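 active = inhibition at 20 µM, scaled to each plate's controls, above about 33%, limit read from the data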
HNF4A DNA FP – change in binding of human HNF4 alpha to DNA. P41235. HNF4a-FITC DNA binding, fluorescence polarization, 1 h. activity change, % at 10 µM. hit rate 0.3% among 360,000; in the data active = activity change above about 30%, passing the limit was not always enough
NadD block – inhibitors of Staphylococcus aureus NadD; purified NadD enzyme, colorimetric absorbance read-out; inhibition, % at 20 µM; hit rate 0.78% among 360,000; AID 602399; in the data active = inhibition above about 26%
Active calls of the source: *; x = not tested or not shown; ! = repeats disagree.

SMILES | PP1 counter | TPT1 inh | CSN inh | Rpn11 block | HNF4A DNA FP | NadD block
O=C(Nc1nnc(-c2ccccn2)o1)c1cccc(Br)c1 | 15.5* | -4.1 | 0.0 | 0.7 | -0.2 | 9.1
COC(=O)c1ccc2nc(-c3ccc(F)cc3)c(Cc3ccccc3C(F)(F)F)n2c1 | x | x | 0.2 | x | 4.1 | 7.8
O=[N+]([O-])c1ccc(Cl)c(S(=O)(=O)NCCc2ccccn2)c1 | x | x | -2.1 | -2.2 | -0.4 | 2.2
CN(C)S(=O)(=O)c1ccc(NC(=O)CSc2nnc(-c3ccco3)n2N)cc1 | x | x | -1.3 | 0.4 | 1.7 | -0.8
C[C@@H]1CN([C@@H](C)CO)S(=O)(=O)c2ccc(Br)cc2O[C@H]1CN(C)Cc1ccccn1 | x | x | -1.0 | -3.6 | -2.2 | -5.8
O=C(CC1S/C(=N/N=C/c2cccs2)NC1=O)Nc1ccc(Cl)cc1 (centres undefined) | 17.0* | -0.3 | -1.8 | -3.6 | 0.8 | 5.9
COc1ccc(NC(=O)C(=O)N/N=C/c2cc(C)n(-c3cccc(Cl)c3Cl)c2C)c(OC)c1 | -2.5 | -3.3 | 6.7 | 3.5 | 3.4 | 35.7*
C=C1c2cccc(O)c2C(O)=C2C(=O)[C@]3(O)C(O)=C(C(N)=O)C(=O)[C@@H](N(C)C)[C@@H]3[C@@H](O)[C@H]12 | 50.2* | -8.1 | 48.9 | 15.2 | -51.9 | 12.0
CC(/C=C(\NC(=O)c1ccccc1)C(=O)N=Nc1c(O)[nH]c2ccc(C)cc12)=C\c1ccccc1 | 0.1 | -6.4 | 4.7 | 1.1 | 0.3 | 38.6*
CN1c2ccccc2C(=O)/C(=C\Nc2ncccn2)S1(=O)=O | 0.7 | -4.0 | -0.3 | 8.2 | 0.5 | -4.8
CC(=O)c1cccc(NC(=O)NC2CC(=O)N(c3ccc4c(c3)OCCO4)C2)c1 (centres undefined) | -4.1 | -1.2 | -2.5 | 3.7 | -2.8 | -4.1
Nc1nc(=S)[nH]c2c1C1(CCCC1)Cc1ccccc1-2 | -1.6 | -5.3 | 1.3 | -1.3 | -0.3 | 27.4
Cc1ccc2nc(N(CCCN(C)C)C(=O)c3cc(-c4cccs4)nc4ccccc34)sc2c1 | 16.8* | -4.3 | 0.1 | 5.8 | 3.7 | 8.0
CCOC(=O)C1=C(C)N(C[C@@H]2CC[C@@H](Cc3ccc(-c4ccccc4)cc3)O2)C(=O)NC1c1ccc(C(F)(F)F)cc1 (some centres undefined) | x | x | 0.0 | 6.1 | -0.2 | 1.1
O=C(CSc1nnc(SCc2cccc3ccccc23)s1)N/N=C/C=C/c1ccccc1[N+](=O)[O-] | 16.1* | 1.6 | -11.6 | -1.3 | -0.2 | 15.2
CN(C)S(=O)(=O)c1ccc(Cl)c(NC(=O)COC(=O)CCC2CCCCC2)c1 | x | x | 0.8 | -2.5 | 4.7 | -3.2
COc1ccc(CC(=O)OCC(=O)Nc2ccc(F)cc2)cc1 | x | x | -6.9 | -4.0 | 0.7 | -0.9
CCN=c1scc(C)n1/N=C/c1cc(Br)c(O)c(OC)c1 | 0.6 | 2.8 | 3.1 | 12.8 | 5.1 | 35.3*
COc1cc(C(=O)Nc2ccc(C)c(S(=O)(=O)N(C)C)c2)ccc1OCC(=O)N1CCOCC1 | -4.1 | 2.3 | 7.4 | 5.6 | -0.6 | 3.4
CCc1ccc(/C=C2/SC(=S)N(CC(=O)Nc3nc4ccccc4s3)C2=O)cc1 | -6.9 | 5.8 | 11.9 | 14.6 | 6.6 | 50.2*
CCCCN(CCCC)c1ccc(C(=O)c2ccccc2C(=O)O)c(O)c1 | 16.9* | -6.1 | 0.8 | 1.9 | 1.1 | 11.9
O=C(CCNC(=O)C1CCN(S(=O)(=O)c2ccc(F)cc2)CC1)NCc1ccccc1 | -0.8 | 0.0 | -3.7 | 1.2 | -6.3 | -1.7
COc1ccc(-c2ccc(C(=O)NCC3CCOCC3)c3occc23)c(C)c1 | x | x | -1.5 | 0.5 | 1.4 | -3.4
CC(OC(=O)c1c2c(nc3ccccc13)/C(=C\c1ccc3c(c1)OCO3)CCC2)C(=O)Nc1ccc(S(N)(=O)=O)cc1 (centres undefined) | x | x | -94.2 | -211.0 | -90.1 | 44.4*
CC1=NOC(=O)/C1=C/c1ccc(O)c(Cl)c1 | 0.6 | 3.4 | 0.6 | -2.1 | 2.5 | 0.4
COc1cc(-c2cc(O)c(-c3ccc4ccccc4n3)c(=O)[nH]2)cc(OC)c1OC | x | x | 57.7* | x | 134.6 | 4.8
CCC1CCCCN1CCCNC(=O)Cn1cnc2sc(C)c(S(=O)(=O)N3CC(C)CC(C)C3)c2c1=O (centres undefined) | 0.7 | 3.3 | 5.6 | 8.6 | 7.9 | -1.9
N=c1oc2c3c4c(cc2cc1C(=O)Nc1ccccc1)CCCN4CCC3 | -25.2 | -24.2 | -70.1 | -141.6 | -52.8 | 31.5*
COc1cccc(-c2cccc(-c3nc(C(=O)Nc4ccc(-c5ccccc5)cc4)cc4c3[C@H](CCO)N(S(=O)C(C)(C)C)C4)c2)c1 (some centres undefined) | x | x | 0.3 | 10.8 | 9.1 | 35.5*
COc1ccc(C)cc1NC(=O)C1CCCN(S(=O)(=O)c2ccc3c(c2)CCCN3C(C)=O)C1 (centres undefined) | 1.0 | -1.8 | 0.9 | -0.1 | -8.1 | 5.5
